Experiments:
Format in all cases: functional
[1] = Growth inhibition of human SF295 cells assessed as cell growth at 10 uM incubated for 48 hrs by sulforhodamine B assay relative to control; conditions: SF-295, 48 h, read-out: Activity
Outline: (§1)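 Run in the standard NCI 60-cell-line screen. Cells were exposed to drug for two days, and the read-out was sulforhodamine B staining. Compound was tested at a single final concentration of 10 µM in every line, and results are reported as growth percent.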

[2] = Growth inhibition of human RPMI8226 cells incubated for 48 hrs by sulforhodamine B assay; conditions: RPMI-8226, 48 h; for CC50: read-out: pLC50 (the source's name) (converted); for TGI: read-out: pTGI (converted)
Outline: (§2)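 NCI 60-cell-line panel, standard protocol. Cells exposed to compound for two days, growth read by sulforhodamine B staining. Tested at five 10-fold dilutions, top concentration 100 µM, to give dose-response curves.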

[3] = system: SK-MEL-28; test: Growth inhibition of human SK-MEL-28 cells incubated for 48 hrs by sulforhodamine B assay; conditions: SK-MEL-28, 48 h; for TGI: read-out: pTGI (converted); outline: as §2
[4] = Growth inhibition of human OVCAR3 cells assessed as cell growth at 10 uM incubated for 48 hrs by sulforhodamine B assay relative to control; conditions: OVCAR-3, 48 h, read-out: Activity; outline: as §1
[5] = Growth inhibition of human RPMI8226 cells assessed as cell growth at 10 uM incubated for 48 hrs by sulforhodamine B assay relative to control; conditions: RPMI-8226, 48 h, read-out: Activity; outline: as §1
[6] = system: MDA-MB-435; test: Growth inhibition of human MDA-MB-435 cells incubated for 48 hrs by sulforhodamine B assay; conditions: MDA-MB-435, 48 h; for TGI: read-out: pTGI (converted); outline: as §2
[7] = Growth inhibition of human SNB75 cells assessed as cell growth at 10 uM incubated for 48 hrs by sulforhodamine B assay relative to control; conditions: SNB-75, 48 h, read-out: Activity; outline: as §1
[8] = Growth inhibition of human HCT116 cells incubated for 48 hrs by sulforhodamine B assay; conditions: HCT-116, 48 h; for TGI: read-out: pTGI (converted); outline: as §2
[9] = system: CCRF-CEM; test: Growth inhibition of human CCRF-CEM cells incubated for 48 hrs by sulforhodamine B assay; conditions: for CC50: read-out: pLC50 (the source's name) (converted); for TGI: read-out: pTGI (converted); outline: as §2
[10] = Growth inhibition of human IGROV1 cells incubated for 48 hrs by sulforhodamine B assay; conditions: IGROV-1, 48 h; for CC50: read-out: pLC50 (the source's name) (converted); for TGI: read-out: pTGI (converted); outline: as §2
[11] = Growth inhibition of human SF268 cells assessed as cell growth at 10 uM incubated for 48 hrs by sulforhodamine B assay relative to control; conditions: SF-268, 48 h, read-out: Activity; outline: as §1
[12] = Growth inhibition of human SNB19 cells incubated for 48 hrs by sulforhodamine B assay; conditions: SNB-19, 48 h; for CC50: read-out: pLC50 (the source's name) (converted); for TGI: read-out: pTGI (converted)
Outline: (§3)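 Tested in the standard NCI 60-cell-line protocol with two-day drug exposure and a sulforhodamine B endpoint. Compounds were first screened at a single final concentration of 10 µM, reported as growth percent. They were then run as five 10-fold dilutions starting from a high concentration of 100 µM to give dose-response curves.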

[13] = Growth inhibition of human SF539 cells assessed as cell growth at 10 uM incubated for 48 hrs by sulforhodamine B assay relative to control; conditions: SF-539, 48 h, read-out: Activity
Outline: (§4)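 Single-dose screen in the NCI 60-cell-line panel at one final concentration of 10 µM. Two-day drug exposure with a sulforhodamine B endpoint. Values are growth percent for each cell line.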

[14] = Growth inhibition of human SF295 cells incubated for 48 hrs by sulforhodamine B assay; conditions: SF-295, 48 h; for TGI: read-out: pTGI (converted); outline: as §2
[15] = Growth inhibition of human HCT15 cells assessed as cell growth at 10 uM incubated for 48 hrs by sulforhodamine B assay relative to control; conditions: HCT-15, 48 h, read-out: Activity; outline: as §1
[16] = Growth inhibition of human PC3 cells assessed as cell growth at 10 uM incubated for 48 hrs by sulforhodamine B assay relative to control; conditions: PC-3, 48 h, read-out: Activity; outline: as §1
[17] = system: HT-29; test: Growth inhibition of human HT-29 cells incubated for 48 hrs by sulforhodamine B assay; conditions: HT-29, 48 h; for TGI: read-out: pTGI (converted); outline: as §2
[18] = system: NCI-H322M; test: Growth inhibition of human NCI-H322M cells incubated for 48 hrs by sulforhodamine B assay; conditions: for TGI: read-out: pTGI (converted); outline: as §2
[19] = system: K562; test: Growth inhibition of human K562 cells incubated for 48 hrs by sulforhodamine B assay; conditions: K562, 48 h; for CC50: read-out: pLC50 (the source's name) (converted); for TGI: read-out: pTGI (converted); outline: as §2
[20] = Growth inhibition of human HL-60(TB) cells assessed as cell growth at 10 uM incubated for 48 hrs by sulforhodamine B assay relative to control; conditions: HL-60, 48 h, read-out: Activity; outline: as §4
[21] = system: A498; test: Growth inhibition of human A498 cells assessed as cell growth at 10 uM incubated for 48 hrs by sulforhodamine B assay relative to control; conditions: A498, 48 h, read-out: Activity
[22] = Growth inhibition of human BT549 cells assessed as cell growth at 10 uM incubated for 48 hrs by sulforhodamine B assay relative to control; conditions: BT-549, 48 h, read-out: Activity; outline: as §1
[23] = system: ACHN; test: Growth inhibition of human ACHN cells assessed as cell growth at 10 uM incubated for 48 hrs by sulforhodamine B assay relative to control; conditions: read-out: Activity; outline: as §1
[24] = Growth inhibition of human SNB75 cells incubated for 48 hrs by sulforhodamine B assay; conditions: SNB-75, 48 h; for TGI: read-out: pTGI (converted); outline: as §3
[25] = Growth inhibition of human DU145 cells incubated for 48 hrs by sulforhodamine B assay; conditions: DU-145, 48 h; for CC50: read-out: pLC50 (the source's name) (converted); for TGI: read-out: pTGI (converted); outline: as §2
[26] = system: T47D; test: Growth inhibition of human T47D cells incubated for 48 hrs by sulforhodamine B assay; conditions: for CC50: read-out: pLC50 (the source's name) (converted); for TGI: read-out: pTGI (converted); outline: as §3
[27] = system: NCI-H460; test: Growth inhibition of human NCI-H460 cells assessed as cell growth at 10 uM incubated for 48 hrs by sulforhodamine B assay relative to control; conditions: NCI-H460, 48 h, read-out: Activity; outline: as §1
[28] = Growth inhibition of human HOP62 cells assessed as cell growth at 10 uM incubated for 48 hrs by sulforhodamine B assay relative to control; conditions: HOP-62, 48 h, read-out: Activity; outline: as §1
[29] = Growth inhibition of human HOP92 cells assessed as cell growth at 10 uM incubated for 48 hrs by sulforhodamine B assay relative to control; conditions: HOP-92, 48 h, read-out: Activity; outline: as §4
[30] = system: CCRF-CEM; test: Growth inhibition of human CCRF-CEM cells assessed as cell growth at 10 uM incubated for 48 hrs by sulforhodamine B assay relative to control; conditions: read-out: Activity; outline: as §4

`CC(C)[C@@]12C[C@@H](NC(=O)CO)[C@@](C)(O1)[C@@H]1CC[C@@H](C)[C@H]1[C@@H]2OC(=O)c1ccc2ccccc2c1` showed a growth at 10 µM [1] of 82.5%, a GI50 [2] of 14.5 µM and a CC50 [2] of 85.1 µM. The TGI [2] was 35.5 µM, the GI50 [3] was 16.6 µM and the LC50 [3] was 57.5 µM. The TGI [3] was 30.9 µM, the growth at 10 µM [4] was 98.8% and the growth at 10 µM [5] was 67.6%. For the same molecule, the GI50 [6] was 17 µM, the LC50 [6] was 63.1 µM and the TGI [6] was 32.4 µM. The growth at 10 µM [7] was 72.7%, the GI50 [8] was 14.1 µM and the LC50 [8] was 53.7 µM. For the same molecule, the TGI [8] was 27.5 µM, the GI50 [9] was 15.8 µM and the CC50 [9] was 75.9 µM. It also gave a TGI [9] of 34.7 µM, a GI50 [10] of 17.8 µM and a CC50 [10] of 61.7 µM. The TGI [10] was 33.1 µM, the growth at 10 µM [11] was 79% and the GI50 [12] was 16.2 µM. For the same molecule, the CC50 [12] was 60.3 µM, the TGI [12] was 31.6 µM and the growth at 10 µM [13] was 84.6%. It also gave a GI50 [14] of 16.2 µM, an LC50 (concentration causing 50% net cell kill) [14] of 57.5 µM and a TGI [14] of 30.2 µM. The growth at 10 µM [15] was 90.8%, the growth at 10 µM [16] was 66.9% and the GI50 [17] was 17.4 µM. The LC50 [17] was 60.3 µM, the TGI [17] was 32.4 µM and the GI50 [18] was 13.5 µM. The LC50 [18] was 52.5 µM, the TGI [18] was 26.9 µM and the GI50 [19] was 19.5 µM. For the same molecule, the CC50 [19] was 95.5 µM, the TGI [19] was 42.7 µM and the growth at 10 µM [20] was 99.3%. The growth at 10 µM [21] was -15.2%, the growth at 10 µM [22] was 70.2% and the growth at 10 µM [23] was 8.4%. For the same molecule, the GI50 [24] was 13.2 µM, the LC50 [24] was 56.2 µM and the TGI [24] was 27.5 µM. For the same molecule, the GI50 [25] was 16.2 µM, the CC50 [25] was 56.2 µM and the TGI [25] was 30.2 µM. The GI50 [26] was 14.8 µM, the CC50 [26] was 56.2 µM and the TGI [26] was 28.8 µM. The growth at 10 µM [27] was 92.6% and the growth at 10 µM [28] was 89.3%.

`C/C(=C\C(=O)O[C@H]1[C@@H]2[C@H](C)CC[C@H]2[C@]2(C)O[C@@]1(C(C)C)C[C@H]2NC(=O)CO)c1ccccc1` showed a growth at 10 µM [1] of 97.8%, a GI50 [2] of 19.5 µM and a CC50 [2] greater than 100 µM. For the same molecule, the TGI [2] was 56.2 µM, the GI50 [3] was 45.7 µM and the LC50 [3] was greater than 100 µM. The TGI [3] was greater than 100 µM, the growth at 10 µM [4] was 121% and the GI50 [6] was 33.9 µM. For the same molecule, the LC50 [6] was greater than 100 µM, the TGI [6] was greater than 100 µM and the growth at 10 µM [7] was 102%. It also gave a GI50 [8] of 32.4 µM, an LC50 [8] greater than 100 µM and a TGI [8] greater than 100 µM. It also gave a GI50 [9] of 25.1 µM, a CC50 [9] greater than 100 µM and a TGI [9] of 77.6 µM. The GI50 [10] was greater than 100 µM, the CC50 [10] was greater than 100 µM and the TGI [10] was greater than 100 µM. For the same molecule, the growth at 10 µM [11] was 106%, the GI50 [12] was 74.1 µM and the CC50 [12] was greater than 100 µM. It also gave a TGI [12] greater than 100 µM, a growth at 10 µM [13] of 91.2% and a GI50 [14] of 36.3 µM. The LC50 (concentration causing 50% net cell kill) [14] was greater than 100 µM, the TGI [14] was greater than 100 µM and the growth at 10 µM [15] was 100%. It also gave a growth at 10 µM [16] of 83.1%, a GI50 [17] of 40.7 µM and an LC50 [17] greater than 100 µM. It also gave a TGI [17] greater than 100 µM, a GI50 [18] greater than 100 µM and an LC50 [18] greater than 100 µM. The TGI [18] was greater than 100 µM, the GI50 [19] was 31.6 µM and the CC50 [19] was greater than 100 µM. It also gave a TGI [19] greater than 100 µM, a growth at 10 µM [29] of 87.1% and a growth at 10 µM [21] of -24.6%. For the same molecule, the growth at 10 µM [22] was 117%, the growth at 10 µM [23] was 27.9% and the GI50 [24] was 12.3 µM. The LC50 [24] was greater than 100 µM, the TGI [24] was greater than 100 µM and the growth at 10 µM [30] was 94.1%. It also gave a GI50 [25] of 60.3 µM, a CC50 [25] greater than 100 µM and a TGI [25] greater than 100 µM. The GI50 [26] was 20.4 µM, the CC50 [26] was greater than 100 µM and the TGI [26] was greater than 100 µM. For the same molecule, the growth at 10 µM [27] was 106% and the growth at 10 µM [28] was 97.6%.
